Screens: PubChem, Johns Hopkins Ion Channel Center
TRPC6 activator – mouse TRPC6 channel activators, primary screen, cell-based, HEK293, membrane potential dye; Short transient receptor potential channel 6 (Mus musculus), Q61143; HEK293-TRPC6 membrane potential dye fluorescence; hits give high values; B-score at 10 µM; 310,000 compounds, 0.13% hits; AID 2550, 2010;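 active = B-score of the integrated fluorescence ratio above library mean plus 3 SD, and starting fluorescence ratio within library mean plus 5 SD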;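 also: higher score means more depolarization so channel activation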
Target sequence (Q61143 whole entry, looked up): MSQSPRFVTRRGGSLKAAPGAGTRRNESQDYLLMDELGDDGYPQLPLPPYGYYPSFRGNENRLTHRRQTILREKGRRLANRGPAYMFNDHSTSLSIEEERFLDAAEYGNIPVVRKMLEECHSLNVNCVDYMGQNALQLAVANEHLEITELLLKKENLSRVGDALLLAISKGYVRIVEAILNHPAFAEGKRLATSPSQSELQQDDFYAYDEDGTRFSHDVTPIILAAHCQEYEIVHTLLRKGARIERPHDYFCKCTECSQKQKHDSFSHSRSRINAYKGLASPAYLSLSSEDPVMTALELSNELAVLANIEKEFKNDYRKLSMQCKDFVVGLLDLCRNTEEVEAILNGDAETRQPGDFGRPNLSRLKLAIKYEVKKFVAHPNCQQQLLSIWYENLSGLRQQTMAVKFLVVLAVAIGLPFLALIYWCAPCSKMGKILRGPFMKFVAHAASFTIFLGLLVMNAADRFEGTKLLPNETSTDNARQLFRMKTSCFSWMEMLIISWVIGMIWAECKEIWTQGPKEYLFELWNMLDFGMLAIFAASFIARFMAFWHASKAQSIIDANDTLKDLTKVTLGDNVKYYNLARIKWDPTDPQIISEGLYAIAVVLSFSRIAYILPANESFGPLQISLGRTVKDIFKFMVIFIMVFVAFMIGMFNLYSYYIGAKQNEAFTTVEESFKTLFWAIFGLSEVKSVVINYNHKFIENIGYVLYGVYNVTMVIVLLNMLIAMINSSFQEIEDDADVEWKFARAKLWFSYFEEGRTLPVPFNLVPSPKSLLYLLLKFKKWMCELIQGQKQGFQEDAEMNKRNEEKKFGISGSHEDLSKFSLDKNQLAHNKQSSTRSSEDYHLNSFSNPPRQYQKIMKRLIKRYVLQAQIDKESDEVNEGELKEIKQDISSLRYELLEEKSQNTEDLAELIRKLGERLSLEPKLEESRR
TRPC4 inh – inhibitors of mouse TRPC4 channel, primary screen, Fluo4 calcium, HEK293 TRPC4beta/mu-opioid cells. DAMGO-evoked Fluo4 calcium flux; hits give low values. B-score at 10 µM. 300,000 compounds, 0.39% hits. Short transient receptor potential channel 4 (Mus musculus), Q9QUQ5. AID 2247, 2010;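 active = B-score over 3 SD under the library average, no early fluorescence shift, positive overall ratio signal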
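Assay system: TRPC4beta/mu-opioid receptor HEK293 cell line; compound dosing: single concentration per test compound; detection: Fluo4 Ca2+ flux fluorescence; evaluation: per-well B score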
Kir21 inh – inhibitors of mouse Kir2.1 inward-rectifier potassium channel; Inward rectifier potassium channel 2 (Mus musculus), P35561; HEK293-Kir2.1, FluxOR thallium flux fluorescence; hits give low values; B-score at 10 µM; 310,000 compounds, 0.85% hits; AID 1672, 2009;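 active = fluorescence ratio B-score at or below minus 3 SD of library scores, with starting-brightness B-score within 2 SD, cut at about -4.2 in these data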;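 also: channel flux triggered by added potassium and thallium sulfate stimulus; B-score of peak minus minimum fluorescence over baseline after thallium stimulus; more negative B-score means stronger Kir2.1 block with less thallium influx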
TRPC4 PAM – positive allosteric modulators of TRPC4, primary screen, cell-based, mouse TRPC4beta, HEK293 mu-opioid, Fluo-4 calcium; B-score at 10 µM; 310,000 compounds, 0.42% hits; DAMGO EC20, Fluo-4 Ca2+ flux; hits give high values; Short transient receptor potential channel 4 (Mus musculus), Q9QUQ5;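 active = B-score of calcium response area above 5 SD of library B-scores, with initial fluorescence ratio within 5 SD of library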
TRPC4 agonist – activators of mouse TRPC4 channel, primary screen, Fluo4 calcium, HEK293 TRPC4beta/mu-opioid cells; Short transient receptor potential channel 4 (Mus musculus), Q9QUQ5; B-score at 10 µM; 310,000 compounds, 0.49% hits; Fluo4 calcium fluorescence; hits give high values;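 active = B-score above 5 SD of library B-scores, and initial fluorescence ratio not above library mean plus 5 SD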;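 also: positive B-score marks a calcium rise read as TRPC4 activation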
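system = HEK293 cells stably co-expressing mouse TRPC4beta and mu-opioid receptor | schedule = Fluo4 dye loading 45 min at room temperature, 110 s recording | measure = B-scored integrated calcium fluorescence ratio | signal = Fluo4 calcium-sensitive dye fluorescence, kinetic, 1 Hz baseline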
TRPC6 inh – mouse TRPC6 channel inhibitors, primary screen, cell-based, HEK293, membrane potential dye | Short transient receptor potential channel 6 (Mus musculus), Q61143 | ACh-evoked depolarization; hits give low values | B-score at 10 µM | 310,000 compounds, 1.1% hits | AID 2553, 2010;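 active = B-score under library mean minus 3 SD, initial fluorescence not abnormally high, positive integrated signal ratio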;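 also: B-score derived from integrated fluorescence ratio over the kinetic read; more negative B-score means stronger inhibition of depolarization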
TRPC4 sel inh 2 – second check of whether TRPC6 inhibitors also affect mouse TRPC4; shares compounds with TRPC6 inh; HEK293 TRPC4/MOR, membrane potential dye fluorescence; channel activated by saturating DAMGO dose; inhibition, % at 10 µM; 920 compounds, 42% hits; AID 2776;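 active = compounds whose fluorescence signal differed from control wells by over 3 SD, either direction, in both duplicate plates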
TRPC4 spec – mouse TRPC4 modulation by TRPC6 hits, confirmation, selectivity assay for TRPC6 inhibitor project, cell-based, HEK293 TRPC4/mu-opioid, membrane potential dye; shares compounds with TRPC6 inh; membrane potential fluorescence; activity change, negative = inhibition, % at 10 µM; 920 compounds, 61% hits;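 active = rise or fall in signal beyond 3 SD of buffer-only wells in both replicate plates, either sign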;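 also: integrated kinetic ratio of fluorescence range over baseline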
HEK293 MPD ctr 2-1 – nonspecific membrane potential effects, parental HEK293, confirmation, counter-screen for TRPC6 inhibitor project, cell-based, second counter screen. shares compounds with TRPC6 inh. parental HEK293 membrane potential dye fluorescence; maximal acetylcholine challenge after compound addition. signal change vs control, % at 10 µM. 920 compounds, 31% hits. AID 2779, 2010;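 active = membrane potential signal moving either way by over 3 SD of the maximum-effect control, in both duplicate plates, meaning non-specific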
HEK293 MPD ctr-1 – membrane potential modulation in parental HEK293, confirmation, counter-screen for TRPC6 inhibitor project, cell-based | membrane potential signal change, % at 10 µM | AID 2780, 2010 | shares compounds with TRPC6 inh | 920 compounds, 60% hits | parental HEK293 membrane potential dye fluorescence;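 active = membrane potential signal shifting up or down by more than 3 SD of buffer-only wells, on both duplicate plates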
HEK293 MPD ctr-2 – parental HEK293 membrane potential modulation, confirmation, counter-screen for TRPC6 modulator project, cell-based; membrane potential dye fluorescence; shares compounds with TRPC6 inh; membrane potential signal change, % at 10 µM; AID 488924, 2010; 2,400 compounds, 51% hits;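 active = membrane potential signal moves up or down beyond 5 SD from buffer-only wells, on both duplicate plates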
HEK293 MPD ctr 2-2 – second check of TRPC6 modulator effects in parental HEK293 cells; shares compounds with TRPC6 inh; membrane potential dye fluorescence; after compound, maximal acetylcholine stimulation; inhibition, % at 10 µM; 2,400 compounds, 14% hits; AID 488926;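 active = membrane potential signal drops by more than 5 SD from the mean control signal, in both duplicate plates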
TRPC4 ctr mod – TRPC4 modulation by TRPC6 hit compounds, confirmation, selectivity assay for TRPC6 modulator project, cell-based, HEK293 TRPC4/mu-opioid, membrane potential dye, mouse; shares compounds with TRPC6 inh; membrane potential fluorescence; percent change from control (negative = decrease, positive = increase), % at 10 µM; 2,400 compounds, 69% hits; AID 488927, 2010;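 active = membrane potential signal moved up or down beyond 5 SD of buffer control wells, in both duplicate plates, actives on both sides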
TRPC4 ctr inh 2 – second selectivity test of TRPC6 modulators against mouse TRPC4 | 2,400 compounds, 55% hits | HEK293 TRPC4/mu-opioid, membrane potential dye fluorescence; stimulated with maximal-effect DAMGO | inhibition, % at 10 µM | shares compounds with TRPC6 inh;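 active = drop in membrane potential signal beyond 5 SD of the control wells in both duplicate plates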;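 also: TRPC4 counter screen for TRPC6 hits run under conditions tuned for TRPC6 not TRPC4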
TRPC6 inh conf – mouse TRPC6 channel inhibitors, confirmation, HEK293 cells, membrane potential dye, duplicate | shares compounds with TRPC6 inh | ACh-evoked depolarization | inhibition, % at 10 µM | 3,300 compounds, 43% hits;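 active = fluorescence ratio falls more than 5 SD below the full-stimulation control mean, in both duplicate runs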;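 also: integrated fluorescence ratio of peak minus minimum over baseline after agonist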
TRPC6 act confirm – mouse TRPC6 channel activators, confirmation, HEK293 cells, membrane potential dye, duplicate | activation, % at 10 µM | AID 488961, 2010 | 2,800 compounds, 11% hits | shares compounds with TRPC6 inh | HEK293-TRPC6 membrane potential dye fluorescence, FDSS;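 active = ratio signal rise beyond 5 SD above unstimulated control wells' mean, seen in both duplicate runs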
Large screens that a line does not name were inactive (follow-up assays come after a bar, where shown). Rows were chosen to be rich in hits. Some 3% of all compounds tested hit in one or more screens of this group.

Cc1ccc(C(C)C)c(OCC(=O)Nc2ccc3c(c2)nc(CCN2CCCCC2)n3C)c1	TRPC6 inh -6.01 | HEK293 MPD ctr-2 inactive | HEK293 MPD ctr 2-2 inactive | TRPC4 ctr mod inactive | TRPC4 ctr inh 2 77.5% | TRPC6 inh conf 57.0%
CC(C)CCn1c(=O)c2ccccc2n2c(CCC(=O)NC3CCN(Cc4ccccc4)CC3)nnc12	none
Cc1ccc2c(c1)NC(=O)C(CC(=O)Nc1ccc(CN3CCC(C)CC3)cc1)O2 (stereo not drawn)	TRPC6 inh -8.52 | TRPC4 sel inh 2 inactive | TRPC4 spec inactive | HEK293 MPD ctr 2-1 -4.5% | HEK293 MPD ctr-1 inactive | TRPC6 inh conf 78.5% | TRPC6 act confirm inactive
O=C(O)c1ccccc1NS(=O)(=O)c1cccc2nsnc12	none
O=c1c2cc(Br)ccc2nc2n1CCCCC2	TRPC6 inh -7.8 | TRPC4 sel inh 2 inactive | TRPC4 spec inactive | HEK293 MPD ctr 2-1 inactive | HEK293 MPD ctr-1 inactive | TRPC6 inh conf inactive | TRPC6 act confirm inactive
CCOCCCn1c(SCC(=O)NCc2ccc3c(c2)OCO3)nc2ccccc2c1=O	none
CCCCNC(=O)C1CCC(CNS(=O)(=O)c2ccc(C)cc2)CC1 (stereo not drawn)	none
Cc1ccc(-n2c(-c3ccccc3)c[n+]3c2CCC3)cc1	none
Fc1ccc(C(c2nnnn2Cc2cccs2)N2CCN(C3CCCC3)CC2)cc1 (stereo not drawn)	none
